Assay results reported in ChEMBL document CHEMBL1134641, “Progress toward the development of a safe and effective agent for treating reentrant cardiac arrhythmias: synthesis and evaluation of ibutilide analogues with enhanced metabolic stability and diminished proarrhythmic potential” (2001).

Columns and labels:
Canis familiaris [1] = experiment: Atrial effective refractory period (AEPR) measured in canine 24-h Infarction model at an cumulative intravenous dose of 0.24 uM/kg; assay type: functional, Canis lupus familiaris, Cardiac atrium
How it was run: (§1)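 Male mongrel dogs (16-22 kg) with LAD permanently ligated in two stages; studied 24 h later. […] given IV in sequential doses to cumulative 0.24, 0.72, 2.4 µmol/kg. Saline controls (n=8) received vehicle, then a single IV 2.4 µmol/kg dose at the end. Measurements taken at baseline and 15 min after each dose. Means ± SEM, paired t-test, p ≤ 0.05.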

Canis familiaris [2] = experiment: Blood pressure measured in canine 24-h Infarction model at an cumulative intravenous dose of 0.24 uM/kg; assay type: functional, Canis lupus familiaris; how it was run: as §1
Canis familiaris [3] = experiment: Ventricular effective refractory period ([…]) measured in canine just after inducing atrial flutter (AFL) termination by the compound at a dose of 7.2 uM/kg; assay type: functional, Canis lupus familiaris, Heart
How it was run: (§2)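 Conscious dogs, loosely restrained in a sling, with exteriorized electrode leads, studied 2 weeks after instrumentation. AFL was induced and counted as sustained if it lasted 5 min. Compound in saline given intravenously every 5 min to cumulative 0.024-12.0 µmol/kg. VERP was measured at AFL termination and 3 min after each dose. Results are means ± SEM versus baseline, p ≤ 0.05.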

Canis familiaris [4] = experiment: QT interval measured in canine just after inducing atrial flutter (AFL) termination by the compound at a dose of 0.6 umol/kg; assay type: functional, Canis lupus familiaris, Heart
How it was run: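 Conscious, sling-restrained dogs with chronically implanted electrodes, studied after 2 weeks of recovery. Sustained AFL (>5 min) induced. Compound in saline given iv every 5 min to cumulative 0.024-12.0 µmol/kg. At AFL termination, HR, QT (paced cycle length 300 ms), AERP and VERP measured. Measurements then taken 3 min after each further dose. Significance p≤0.05 vs baseline.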

Canis familiaris [5] = experiment: Atrial effective refractory period (AEPR) measured in canine 24-h Infarction model at a single intravenous dose of 2.4 uM/kg; assay type: functional, Canis lupus familiaris, Cardiac atrium; how it was run: as §1
Canis familiaris [6] = experiment: QT interval measured in canine 24-h Infarction model at an cumulative intravenous dose of 0.72 uM/kg; assay type: functional, Canis lupus familiaris
How it was run: (§3)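 Dogs 24 h after two-stage LAD ligation. Compound in saline given iv in sequential doses (cumulative 0.24, 0.72, 2.4 µmol/kg); saline controls then given a single 2.4 µmol/kg iv dose. HR, IVR, BP, QT, spontaneous arrhythmias/min, ERPs and MAPD90 measured at baseline and 15 min after each dose. Means ± SEM, paired t-test, p≤0.05.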

Canis familiaris [7] = experiment: Number of canine in which sustained ventricular tachycardia (SVT) was observed in PES-induced arrhythmias at an single intravenous dose of 2.4 uM/kg; assay type: functional, Canis lupus familiaris, Cardiac ventricle
How it was run: (§4)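 Male mongrel dogs (16-22 kg) with LAD ligated in two stages, studied 24 h later. Programmed electrical stimulation at baseline and 15 min after each iv dose in saline (cumulative 0.24, 0.72, 2.4 µmol/kg). Saline controls then received a single 2.4 µmol/kg iv dose. Responses scored as NI (≤15 beats), NSVT (>15 beats, ends within 30 s), SVT (>30 s, needing pacing or cardioversion) or VF. A positive response was repeated.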

Canis familiaris [8] = experiment: Atrial effective refractory period (AERP) measured in canine just after inducing atrial flutter (AFL) termination by the compound at a dose of 12.0 uM/kg; assay type: functional, Canis lupus familiaris, Heart
Canis familiaris [9] = experiment: QT interval measured in canine just after inducing atrial flutter (AFL) termination by the compound at a dose of 0.24 umol/kg; assay type: functional, Canis lupus familiaris, Heart
Canis familiaris [10] = experiment: Heart Rate measured in canine just after inducing atrial flutter (AFL) termination by the compound at a dose of 7.2 uM/kg; assay type: functional, Canis lupus familiaris
Canis familiaris [11] = experiment: Atrial MAPD90 measured in canine 24-h Infarction model at an cumulative intravenous dose of 0.24 uM/kg; assay type: functional, Canis lupus familiaris, Cardiac atrium; how it was run: as §1
Canis familiaris [12] = experiment: Ventricular effective refractory period ([…]) measured in canine just after inducing atrial flutter (AFL) termination by the compound at a dose of 0.24 umol/kg; assay type: functional, Canis lupus familiaris, Heart; how it was run: as §2
Canis familiaris [13] = experiment: Number of canine in which nonsustained ventricular tachycardia (NSVT) was observed in PES-induced arrhythmias at an cumulative intravenous dose of 0.72 uM/kg; assay type: functional, Canis lupus familiaris, Cardiac ventricle; how it was run: as §4
Canis familiaris [14] = experiment: Ventricular MAPD90 measured in canine 24-h Infarction model at an cumulative intravenous dose of 0.24 uM/kg; assay type: functional, Canis lupus familiaris, Heart; how it was run: as §3
Canis familiaris [15] = experiment: Blood pressure measured in canine 24-h Infarction model at an cumulative intravenous dose of 0.72 uM/kg; assay type: functional, Canis lupus familiaris; how it was run: as §1
Canis familiaris [16] = experiment: Ventricular effective refractory period ([…]) measured in canine just after inducing atrial flutter (AFL) termination by the compound at a dose of 2.4 uM/kg; assay type: functional, Canis lupus familiaris, Heart; how it was run: as §2
Canis familiaris [17] = experiment: Heart Rate measured in canine just after inducing atrial flutter (AFL) termination by the compound at a dose of 2.4 uM/kg; assay type: functional, Canis lupus familiaris
Canis familiaris [18] = experiment: Atrial MAPD90 measured in canine 24-h Infarction model at an cumulative intravenous dose of 0.72 uM/kg; assay type: functional, Canis lupus familiaris, Cardiac atrium; how it was run: as §1
Canis familiaris [19] = experiment: Atrial effective refractory period (AERP) measured in canine just after inducing atrial flutter (AFL) termination by the compound at a dose of 9.6 uM/kg; assay type: functional, Canis lupus familiaris, Heart
Canis familiaris [20] = experiment: Heart rate measured in canine 24-h Infarction model at an cumulative intravenous dose of 0.72 uM/kg; assay type: functional, Canis lupus familiaris; how it was run: as §1
Canis familiaris [21] = experiment: Spontaneous arrhythmias measured in canine 24-h Infarction model at a single intravenous dose of 2.4 uM/kg; assay type: functional, Canis lupus familiaris; how it was run: as §3
Canis familiaris [22] = experiment: Atrial effective refractory period (AEPR) measured in canine 24-h Infarction model at an cumulative intravenous dose of 0.72 uM/kg; assay type: functional, Canis lupus familiaris, Cardiac atrium; how it was run: as §1
Canis familiaris [23] = experiment: Idioventricular heart rate (IVR) measured in canine 24-h Infarction model at a single intravenous dose of 2.4 uM/kg; assay type: functional, Canis lupus familiaris; how it was run: as §1
Canis familiaris [24] = experiment: Atrial effective refractory period (AERP) measured in canine just after inducing atrial flutter (AFL) termination by the compound at a dose of 2.4 uM/kg; assay type: functional, Canis lupus familiaris, Heart
Canis familiaris [25] = experiment: Number of canine in which nonsustained ventricular tachycardia (NSVT) was observed in PES-induced arrhythmias at an single intravenous dose of 2.4 uM/kg; assay type: functional, Canis lupus familiaris, Cardiac ventricle; how it was run: as §4
Canis familiaris [26] = experiment: Number of canine in which sustained ventricular tachycardia (SVT) was observed in PES-induced arrhythmias at an cumulative intravenous dose of 0.72 uM/kg; assay type: functional, Canis lupus familiaris, Cardiac ventricle; how it was run: as §4
Canis familiaris [27] = experiment: Number of canine in which ventricular fibrillation (VF) was observed in PES-induced arrhythmias at an cumulative intravenous dose of 0.72 uM/kg; assay type: functional, Canis lupus familiaris, Cardiac ventricle; how it was run: as §4
Canis familiaris [28] = experiment: Heart Rate measured in canine just after inducing atrial flutter (AFL) termination by the compound at a dose of 0.6 umol/kg; assay type: functional, Canis lupus familiaris
Canis familiaris [29] = experiment: Idioventricular heart rate (IVR) measured in canine 24-h Infarction model at an cumulative intravenous dose of 0.24 uM/kg; assay type: functional, Canis lupus familiaris; how it was run: as §1
Canis familiaris [30] = experiment: Atrial effective refractory period (AERP) measured in canine just after inducing atrial flutter (AFL) termination by the compound at a dose of 1.2 uM/kg; assay type: functional, Canis lupus familiaris, Heart
Canis familiaris [31] = experiment: Atrial effective refractory period (AERP) measured in canine just after inducing atrial flutter (AFL) termination by the compound at a dose of 0.24 umol/kg; assay type: functional, Canis lupus familiaris, Heart
Canis familiaris [32] = experiment: Heart Rate measured in canine just after inducing atrial flutter (AFL) termination by the compound at a dose of 0.24 umol/kg; assay type: functional, Canis lupus familiaris
Canis familiaris [33] = experiment: Number of canine in which ventricular fibrillation (VF) was observed in PES-induced arrhythmias at an single intravenous dose of 2.4 uM/kg; assay type: functional, Canis lupus familiaris, Cardiac ventricle; how it was run: as §4

`CCN(CCCCCC(C)(C)F)CCC[C@H](O)c1ccc(NS(C)(=O)=O)cc1.O=C(O)/C=C/C(=O)O` gave an AERP (Canis familiaris [1]) of 149 ms, a BP (Canis familiaris [2]) of 112 mmHg and a VERP (Canis familiaris [3]) of 140 ms. For the same molecule, the QT interval (Canis familiaris [4]) was 208 ms, the AERP (Canis familiaris [5]) was 179 ms and the QT interval (Canis familiaris [6]) was 218 ms. The No. of canine (Canis familiaris [7]) was 1, the AERP (Canis familiaris [8]) was 164 ms and the QT interval (Canis familiaris [9]) was 196 ms. For the same molecule, the HR (Canis familiaris [10]) was 127 beats min-1, the “Atrial MAPD90” value (Canis familiaris [11]) was 148 ms and the VERP (Canis familiaris [12]) was 142 ms. For the same molecule, the No. of canine (Canis familiaris [13]) was 0, the “Ventricular MAPD90” value (Canis familiaris [14]) was 162 ms and the BP (Canis familiaris [15]) was 115 mmHg. The VERP (Canis familiaris [16]) was 143 ms, the HR (Canis familiaris [17]) was 113 beats min-1 and the “Atrial MAPD90” value (Canis familiaris [18]) was 146 ms. It also gave an AERP (Canis familiaris [19]) of 165 ms, an HR (Canis familiaris [20]) of 146 beats min-1 and a PVCs (Canis familiaris [21]) of 53 number min-1. For the same molecule, the AERP (Canis familiaris [22]) was 166 ms, the IVR (Canis familiaris [23]) was 111 beats min-1 and the AERP (Canis familiaris [24]) was 166 ms. The No. of canine (Canis familiaris [25]) was 0, the No. of canine (Canis familiaris [26]) was 2 and the No. of canine (Canis familiaris [27]) was 0. For the same molecule, the HR (Canis familiaris [28]) was 111 beats min-1, the IVR (Canis familiaris [29]) was 138 beats min-1 and the AERP (Canis familiaris [30]) was 160 ms. It also gave an AERP (Canis familiaris [31]) of 160 ms, an HR (Canis familiaris [32]) of 128 beats min-1 and a No. of canine (Canis familiaris [33]) of 0.
